Experimental data from ChEMBL document CHEMBL4014338, “Discovery of Small Molecules as Multi-Toll-like Receptor Agonists with Proinflammatory and Anticancer Activities” (J Med Chem, 2017).

Tests used:
Toll-like receptor 8 = target: T1, Toll-like receptor 8 (Homo sapiens, UniProt Q9NR97); assay: Agonist activity at human TLR8 expressed in HEK293 cells assessed as induction of NF-kB activation-mediated SEAP production after 24 hrs by HTS assay; type: cell-based
T1 sequence (Q9NR97 whole entry): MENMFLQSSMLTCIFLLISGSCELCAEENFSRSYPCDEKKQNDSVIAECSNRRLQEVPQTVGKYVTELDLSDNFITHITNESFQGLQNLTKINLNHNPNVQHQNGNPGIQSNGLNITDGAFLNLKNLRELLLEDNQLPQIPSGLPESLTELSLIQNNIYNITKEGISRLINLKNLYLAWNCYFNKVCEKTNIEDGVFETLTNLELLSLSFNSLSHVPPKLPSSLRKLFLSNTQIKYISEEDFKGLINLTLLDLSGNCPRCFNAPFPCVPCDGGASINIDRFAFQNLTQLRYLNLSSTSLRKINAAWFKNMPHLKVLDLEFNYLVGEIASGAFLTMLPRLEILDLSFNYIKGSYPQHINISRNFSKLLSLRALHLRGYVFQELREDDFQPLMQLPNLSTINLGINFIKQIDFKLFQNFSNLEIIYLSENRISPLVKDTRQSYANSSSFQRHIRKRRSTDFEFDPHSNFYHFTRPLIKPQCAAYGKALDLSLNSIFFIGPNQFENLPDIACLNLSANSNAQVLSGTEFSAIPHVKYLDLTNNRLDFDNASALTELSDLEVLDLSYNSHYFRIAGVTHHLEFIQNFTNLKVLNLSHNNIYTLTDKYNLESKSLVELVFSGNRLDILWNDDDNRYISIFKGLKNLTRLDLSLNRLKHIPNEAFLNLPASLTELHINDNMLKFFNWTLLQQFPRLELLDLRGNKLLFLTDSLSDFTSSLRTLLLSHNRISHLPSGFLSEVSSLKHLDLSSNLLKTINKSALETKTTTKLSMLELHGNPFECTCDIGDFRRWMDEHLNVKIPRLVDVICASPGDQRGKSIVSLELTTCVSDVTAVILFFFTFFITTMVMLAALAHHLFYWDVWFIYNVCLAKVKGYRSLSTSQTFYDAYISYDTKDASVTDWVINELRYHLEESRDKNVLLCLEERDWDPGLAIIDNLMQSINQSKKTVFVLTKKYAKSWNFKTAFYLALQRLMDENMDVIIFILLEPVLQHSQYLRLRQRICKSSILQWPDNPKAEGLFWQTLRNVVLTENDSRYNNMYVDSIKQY
In short: (§1)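 HEK293 cells stably expressing human TLR8 or TLR9 plus an NF-κB-inducible SEAP reporter, seeded at 5 × 10^4 cells/well for 24 h, then treated for 24 h. Supernatant incubated with QUANTI-Blue at 37 °C for 1 h and OD read at 620 nm. Positive controls were R848 (TLR8) and ODN2006 (TLR9). EC50 reported as mean ± SD.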

HMEC = assay: Antiproliferative activity against HMEC after 48 hrs by WST1 assay; type: cell-based; conditions: Homo sapiens
In short: (§2)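 Cells seeded at 5 × 10^3/well and left 24 h, then given a concentration series for 24, 48 or 72 h. WST-1 reagent added and incubated at 37 °C for 30 min–2 h until color change; absorbance 450 nm. Growth inhibition = (1 − [sample − background]/[control − background]) × 100. IC50 mean ± SD, three cell preparations.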

HeLa [1] = assay: Cell cycle arrest in human HeLa cells assessed as accumulation at G2/M phase at 10 uM after 24 hrs by propidium iodide staining based flow cytometry (reference value: 17%); type: functional
Toll-like receptor 9 = target: T2, Toll-like receptor 9 (Homo sapiens, UniProt Q9NR96); assay: Agonist activity at human TLR9 expressed in HEK293 cells assessed as induction of NF-kB activation-mediated SEAP production after 24 hrs by HTS assay; type: cell-based; in short: as §1
T2 sequence (Q9NR96 whole entry): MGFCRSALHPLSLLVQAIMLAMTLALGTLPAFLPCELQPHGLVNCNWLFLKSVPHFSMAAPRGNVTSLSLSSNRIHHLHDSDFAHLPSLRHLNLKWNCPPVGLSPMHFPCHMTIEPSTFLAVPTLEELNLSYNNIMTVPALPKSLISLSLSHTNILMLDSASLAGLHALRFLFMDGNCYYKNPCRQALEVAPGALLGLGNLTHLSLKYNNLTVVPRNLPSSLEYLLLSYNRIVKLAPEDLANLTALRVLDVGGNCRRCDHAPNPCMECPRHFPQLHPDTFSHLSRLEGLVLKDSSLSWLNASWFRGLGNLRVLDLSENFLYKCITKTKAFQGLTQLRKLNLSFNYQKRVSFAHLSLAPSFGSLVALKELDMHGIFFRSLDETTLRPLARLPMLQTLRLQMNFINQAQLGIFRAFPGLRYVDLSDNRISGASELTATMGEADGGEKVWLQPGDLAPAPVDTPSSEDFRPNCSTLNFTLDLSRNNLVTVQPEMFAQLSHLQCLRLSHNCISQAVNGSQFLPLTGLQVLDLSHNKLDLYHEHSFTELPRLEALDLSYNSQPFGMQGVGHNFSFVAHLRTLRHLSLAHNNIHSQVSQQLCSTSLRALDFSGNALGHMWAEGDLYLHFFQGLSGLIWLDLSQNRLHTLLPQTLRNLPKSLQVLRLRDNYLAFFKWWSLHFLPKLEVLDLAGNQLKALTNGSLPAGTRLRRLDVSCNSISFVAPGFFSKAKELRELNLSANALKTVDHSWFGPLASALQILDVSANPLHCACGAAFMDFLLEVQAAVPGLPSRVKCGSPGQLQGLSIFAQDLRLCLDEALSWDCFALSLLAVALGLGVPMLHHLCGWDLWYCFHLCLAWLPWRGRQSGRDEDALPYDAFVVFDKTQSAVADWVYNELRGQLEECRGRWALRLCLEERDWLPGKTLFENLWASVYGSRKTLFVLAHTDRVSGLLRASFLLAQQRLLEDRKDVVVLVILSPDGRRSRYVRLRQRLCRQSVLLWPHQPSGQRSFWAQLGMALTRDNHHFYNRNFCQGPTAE

HeLa [2] = assay: Antiproliferative activity against human HeLa cells after 24 hrs by WST1 assay; type: functional, cell-based; in short: as §2
HeLa [3] = assay: Cell cycle arrest in human HeLa cells assessed as accumulation at S phase after 24 hrs by propidium iodide staining based flow cytometry; type: functional

`O=[N+]([O-])c1ccc(COc2cc3c(cc2OCc2ccc([N+](=O)[O-])cc2)OC2(C=C3)CCOCC2)cc1` was tested. Which EC50 (Toll-like receptor 8) did it give?
Its EC50 is 13.4 µM.

What about the IC50 (HMEC) of the same compound?
The IC50 was > 100 µM.

What about the Activity (HeLa [1]) of the same compound?
Its Activity is 19%.

What about the EC50 (Toll-like receptor 9) of the same compound?
The EC50 was 5.66 µM.

And the Activity (HeLa [2])?
Its Activity is “Dose-dependent effect”.

What about the IC50 (HeLa [2]) of the same compound?
Its IC50 is 38.6 µM.

What about the Activity (HeLa [3]) of the same compound?
Its Activity is “Dose-dependent effect”.
